Structures are written as SMILES. A value given as a limit tells only on which side of the number the result lay.

For the first data set, the target named is RNA-directed RNA polymerase (Hepacivirus hominis, UniProt O39930). Kind of data set: Inhibitory concentration against RNA dependent RNA polymerase nonstructural protein 5B of hepatitis C virus.
RNA-directed RNA polymerase, sequence (O39930 whole entry): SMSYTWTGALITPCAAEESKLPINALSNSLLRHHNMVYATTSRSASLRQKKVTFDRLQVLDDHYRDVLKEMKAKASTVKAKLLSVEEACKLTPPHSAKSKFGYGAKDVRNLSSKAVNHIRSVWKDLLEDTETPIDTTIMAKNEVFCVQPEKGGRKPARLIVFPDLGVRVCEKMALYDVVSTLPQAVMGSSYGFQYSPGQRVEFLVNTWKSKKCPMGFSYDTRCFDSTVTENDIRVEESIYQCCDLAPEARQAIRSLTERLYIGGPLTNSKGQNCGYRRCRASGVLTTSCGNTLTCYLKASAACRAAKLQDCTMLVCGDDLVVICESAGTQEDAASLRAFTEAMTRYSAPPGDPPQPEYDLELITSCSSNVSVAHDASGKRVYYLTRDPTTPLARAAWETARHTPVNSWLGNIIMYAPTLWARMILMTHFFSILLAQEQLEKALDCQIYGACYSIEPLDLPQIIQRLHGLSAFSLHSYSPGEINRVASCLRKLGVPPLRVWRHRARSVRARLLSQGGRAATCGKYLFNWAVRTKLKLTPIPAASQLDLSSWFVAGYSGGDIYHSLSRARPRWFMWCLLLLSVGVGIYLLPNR
Settings: not given
A digest of the protocol:
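HCV NS5B D55 construct (6 nM), scintillation proximity assay: biotinylated oligoG12/polyC template-primer with GTP plus [3H]-GTP, in 20 mM HEPES pH 7.3, 7.5 mM DTT, 10 mM MgCl2, 60 mM NaCl, BSA, and RNasin, for 50 min at room temperature. Stopped with streptavidin SPA beads plus 100 mM EDTA; incorporated label counted. IC50 from single experiments over 11 serial 2-fold dilutions.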
For the compound `COc1ccccc1COc1ccc(C(=O)N(c2ncc(C(=O)O)s2)C2CCCCC2)cc1`, half-maximal inhibition (IC50) required 8.5 µM.
The same measure, in the same setting: the figure for `O=C(O)c1cnc(N(C(=O)c2ccc(OCc3cccc(F)c3)cc2)C2CCCCC2)s1` is 6.5 µM.
Still for that read-out and setting: the figure for `COc1ccccc1Oc1ccc(C(=O)N(c2ncc(C(=O)O)s2)C2CCCCC2)cc1` is 8.5 µM.
On to `O=C(O)c1cnc(N(C(=O)c2ccc(Oc3cccc(C(F)(F)F)c3)cc2)C2CCCCC2)s1`, for which half-maximal inhibition (IC50) required 4.4 µM.
On the same count and under the same terms, for `O=C(O)c1cnc(N(C(=O)c2ccc(Oc3ccccc3)cc2)C2CCSCC2)s1` the value was 13 µM; for `O=C(O)c1cnc(N(C(=O)c2ccc(OCc3ccccn3)cc2)C2CCCCC2)s1`, 15 µM; for `CC(C)N(C(=O)c1ccc(Oc2ccccc2)cc1)c1ncc(C(=O)O)s1`, over 50 µM.
As to `O=C(O)c1cnc(N(C(=O)c2ccc(Oc3cccc(Cl)c3)cc2)C2CCCCC2)s1`, it took 2.8 µM to reach half-maximal inhibition (IC50).
Regarding `COc1cccc(Oc2ccc(C(=O)N(c3ncc(C(=O)O)s3)C3CCCCC3)cc2)c1`, the IC50 (usually the concentration that inhibits the measured activity by half) came to 3.1 µM.
For the compound `O=C(O)c1cnc(N(C(=O)c2ccc(Oc3ccc(Cl)cc3)cc2)C2CCCCC2)s1`, half-maximal inhibition (IC50) required 4.2 µM.
Still for that read-out and setting: the figure for `O=C(O)c1csc(N(C(=O)c2ccc(Oc3ccccc3)cc2)C2CCCCC2)n1` is 10 µM.
With `O=C(O)c1cnc(N(C(=O)c2ccc(Oc3ccccc3)cc2)C2CCS(=O)(=O)CC2)s1`, the IC50 was over 50 µM.
The compound `O=C(Nc1nc(C(=O)O)cs1)c1ccc(Oc2ccccc2)cc1` showed an IC50 of over 50 µM.
Still for that read-out and setting: the figure for `O=C(O)c1cnc(N(C(=O)c2ccc(OCc3ccc(F)cc3)cc2)C2CCCCC2)s1` is 3.9 µM; for `CC(C)N(C(=O)c1ccc(Oc2ccccc2)cc1)c1nc(C(=O)O)cs1` it is over 50 µM; for `O=C(O)c1cnc(N(C(=O)c2ccc(OCc3cccc(C(F)(F)F)c3)cc2)C2CCCCC2)s1` it is 1.4 µM.
The same measure, in the same setting: for `O=C(Nc1ncc(C(=O)O)s1)c1ccc(Oc2ccccc2)cc1` the value was over 50 µM; for `O=C(O)c1cnc(N(C(=O)c2ccc(OCc3ccccc3F)cc2)C2CCCCC2)s1`, 4 µM.
Still for that read-out and setting: for `O=C(O)c1cnc(N(C(=O)c2ccc(Oc3ccc(Cl)c(Cl)c3)cc2)C2CCCCC2)s1` the value was 2.6 µM.
`O=C(O)c1cnc(N(C(=O)c2ccc(OCc3cccs3)cc2)C2CCCCC2)s1` came in with an IC50 of 7 µM.
Still for that read-out and setting: the figure for `O=C(O)c1cnc(N(C(=O)c2ccc(OCc3ccccc3)cc2)C2CCCCC2)s1` is 6.5 µM; for `COc1ccc(Oc2ccc(C(=O)N(c3ncc(C(=O)O)s3)C3CCCCC3)cc2)cc1OC` it is 3.5 µM; for `O=C(O)c1cnc(N(C(=O)c2ccc(OC3CCCCC3)cc2)C2CCCCC2)s1` it is 5.5 µM.
On the same count and under the same terms, for `O=C(O)c1cnc(N(C(=O)c2ccc(OCc3ccccc3C(F)(F)F)cc2)C2CCCCC2)s1` the value was 5.1 µM; for `COc1cccc(COc2ccc(C(=O)N(c3ncc(C(=O)O)s3)C3CCCCC3)cc2)c1`, 3.2 µM; for `O=C(O)c1cnc(N(C(=O)c2ccc(Oc3ccccc3)cc2)C2CCCCC2)s1`, 7 µM.
On the same count and under the same terms, the figure for `O=C(O)c1cnc(N(C(=O)c2ccc(Oc3cccc(OC(F)(F)F)c3)cc2)C2CCCCC2)s1` is 5.2 µM.
Compound `C[C@@H]1C[C@@H](N(C(=O)c2ccc(Oc3ccccc3)cc2)c2ncc(C(=O)O)s2)CC(C)(C)C1` (single isomer, unassigned) came in with an IC50 of 6 µM.
Same read-out and setting: the figure for `C[C@@H]1C[C@@H](N(C(=O)c2ccc(Oc3ccccc3)cc2)c2nc(C(=O)O)cs2)CC(C)(C)C1` (single isomer, unassigned) is 5.5 µM.
With `C[C@H]1CCCC[C@@H]1N(C(=O)c1ccc(Oc2ccccc2)cc1)c1ncc(C(=O)O)s1` (single isomer, unassigned; cis), the 50% inhibitory concentration (IC50) was found to be 6.1 µM.
Still for that read-out and setting: the figure for `C[C@H]1CCCC[C@@H]1N(C(=O)c1ccc(Oc2ccccc2)cc1)c1ncc(C(=O)O)s1` (single isomer, unassigned; trans) is 9.4 µM; for `CC(C)(C)[C@H]1CC[C@H](N(C(=O)c2ccc(Oc3ccccc3)cc2)c2ncc(C(=O)O)s2)CC1` (stereo in doubt; cis) it is 3.4 µM; for `C[C@H]1CC[C@H](N(C(=O)c2ccc(Oc3ccccc3)cc2)c2ncc(C(=O)O)s2)CC1` (stereo in doubt; cis) it is 6.6 µM.
The same measure, in the same setting: for `CC(C)(C)[C@H]1CC[C@@H](N(C(=O)c2ccc(Oc3ccccc3)cc2)c2nc(C(=O)O)cs2)CC1` (stereo in doubt; cis) the value was 2.8 µM.
On the same count and under the same terms, the figure for `C[C@@H]1CCCC[C@H]1N(C(=O)c1ccc(Oc2ccccc2)cc1)c1nc(C(=O)O)cs1` (stereo in doubt; cis) is 7.6 µM; for `C[C@H]1CC[C@@H](N(C(=O)c2ccc(Oc3ccccc3)cc2)c2nc(C(=O)O)cs2)CC1` (stereo in doubt; cis) it is 5.7 µM; for `CC(C)(C)[C@H]1CC[C@H](N(C(=O)c2ccc(Oc3ccccc3)cc2)c2ncc(C(=O)O)s2)CC1` (stereo in doubt; trans) it is 6 µM.
`C[C@H]1CC[C@H](N(C(=O)c2ccc(Oc3ccccc3)cc2)c2ncc(C(=O)O)s2)CC1` (stereo in doubt; trans): the IC50 was 5 µM.
Still for that read-out and setting: the figure for `CC(C)(C)[C@H]1CC[C@@H](N(C(=O)c2ccc(Oc3ccccc3)cc2)c2nc(C(=O)O)cs2)CC1` (stereo in doubt; trans) is 4.7 µM.
On the same count and under the same terms, the figure for `C[C@@H]1CCCC[C@H]1N(C(=O)c1ccc(Oc2ccccc2)cc1)c1nc(C(=O)O)cs1` (stereo in doubt; trans) is 11 µM; for `C[C@H]1CC[C@@H](N(C(=O)c2ccc(Oc3ccccc3)cc2)c2nc(C(=O)O)cs2)CC1` (stereo in doubt; trans) it is 5.4 µM.

System in another data set: not listed separately
In words: Clearance rate from human hepatocytes. Type of data set: ADME, Liver, Hepatocyte.
Settings: not given
Consider `O=C(O)c1cnc(N(C(=O)c2ccc(OCc3cccc(C(F)(F)F)c3)cc2)C2CCCCC2)s1`, for which the CL is 5 lL/min/million.

For another data set, the target named is Cytochrome P450 2D6 (Homo sapiens, UniProt P10635). Kind of data set: Inhibitory concentration against Cytochrome P450 2D6. Type of data set: ADME.
Cytochrome P450 2D6, sequence (P10635 whole entry): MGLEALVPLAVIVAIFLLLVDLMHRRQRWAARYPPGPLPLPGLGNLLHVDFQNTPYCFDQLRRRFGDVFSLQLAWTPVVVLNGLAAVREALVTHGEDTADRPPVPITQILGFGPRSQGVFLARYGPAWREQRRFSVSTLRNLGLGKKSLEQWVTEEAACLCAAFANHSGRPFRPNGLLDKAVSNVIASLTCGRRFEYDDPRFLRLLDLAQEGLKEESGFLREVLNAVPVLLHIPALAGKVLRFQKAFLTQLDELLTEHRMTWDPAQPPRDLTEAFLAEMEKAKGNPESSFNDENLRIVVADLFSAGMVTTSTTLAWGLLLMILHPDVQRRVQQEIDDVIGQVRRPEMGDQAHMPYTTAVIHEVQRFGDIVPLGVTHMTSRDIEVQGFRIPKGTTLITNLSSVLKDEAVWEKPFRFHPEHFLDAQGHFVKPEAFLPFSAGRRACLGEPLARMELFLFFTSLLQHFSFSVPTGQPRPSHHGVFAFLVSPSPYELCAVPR
Settings: not given
For the compound `O=C(O)c1cnc(N(C(=O)c2ccc(OCc3cccc(C(F)(F)F)c3)cc2)C2CCCCC2)s1`, the IC50 was over 30 µM.

System in the next data set: not listed separately
In words: Permeability determined in Caco-2 experiment. Type of data set: ADME. As to conditions: human, read-out: Permeability. (Passage across Caco-2 layers is used to estimate intestinal permeability.)
For `O=C(O)c1cnc(N(C(=O)c2ccc(OCc3cccc(C(F)(F)F)c3)cc2)C2CCCCC2)s1`, the Papp stood at 147 nm/s.

The target of the next data set is Cytochrome P450 3A4 (Homo sapiens, UniProt P08684). In words: Inhibitory concentration against Cytochrome P450 3A4. It is filed as ADME.
Cytochrome P450 3A4, sequence (P08684 whole entry): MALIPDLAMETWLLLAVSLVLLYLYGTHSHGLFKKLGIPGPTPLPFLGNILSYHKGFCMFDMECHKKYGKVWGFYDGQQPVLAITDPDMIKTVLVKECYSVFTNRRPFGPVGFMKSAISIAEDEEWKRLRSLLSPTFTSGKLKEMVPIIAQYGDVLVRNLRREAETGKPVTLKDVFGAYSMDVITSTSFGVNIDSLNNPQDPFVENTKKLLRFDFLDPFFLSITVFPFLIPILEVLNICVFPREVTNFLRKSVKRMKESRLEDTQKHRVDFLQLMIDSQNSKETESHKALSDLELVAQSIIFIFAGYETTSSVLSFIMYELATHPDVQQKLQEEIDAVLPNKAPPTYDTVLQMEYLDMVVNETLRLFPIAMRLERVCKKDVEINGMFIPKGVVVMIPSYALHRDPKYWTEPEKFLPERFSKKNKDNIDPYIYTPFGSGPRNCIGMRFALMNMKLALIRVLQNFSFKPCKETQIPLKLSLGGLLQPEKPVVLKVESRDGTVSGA
Settings: not given
Regarding `O=C(O)c1cnc(N(C(=O)c2ccc(OCc3cccc(C(F)(F)F)c3)cc2)C2CCCCC2)s1`, the IC50 was over 30 µM.
